Laboratory results from ChEMBL document CHEMBL3603779, “Identification and Optimization of Benzimidazole Sulfonamides as Orally Bioavailable Sphingosine 1-Phosphate Receptor 1 Antagonists with in Vivo Activity” (J Med Chem, 2015).

Key:
[1] = biological target: Sphingosine 1-phosphate receptor 1 (Homo sapiens, UniProt P21453); experiment: Antagonist activity against human S1P1 receptor expressed in human U2OS cells co-expressing GFP assessed as inhibition of S1P-induced receptor translocation; format: cell-based
How it was run: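 Cellular S1P1 translocation (internalization) assay with antagonist; EC50 reported as mean of at least three separate determinations ± standard deviation.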

[2] = Intrinsic clearance in human liver microsomes pre-incubated at 37 degC for 5 mins before NADPH addition by LCMS/MS method; format: ADME; settings: read-out: CLH
Cytochrome P450 3A5 = Cytochrome P450 3A5 (Homo sapiens, UniProt P20815); experiment: Induction of CYP3A5 activation in human hepatocytes at 10 uM incubated for 48 hrs using testosterone substrate relative to rifampicin; format: ADME, cell-based, Hepatocyte
How it was run: (§1)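 Human hepatocyte CYP3A induction, testosterone probe with 6-β-hydroxytestosterone as marker; activity expressed as % of the rifampicin response; hepatocytes from two donors tested.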

Cytochrome P450 3A4 = Cytochrome P450 3A4 (Homo sapiens, UniProt P08684); experiment: Induction of CYP3A4 activation in human hepatocytes at 10 uM incubated for 48 hrs using testosterone substrate relative to rifampicin; format: ADME, cell-based, Hepatocyte; how it was run: as §1
[3] = Lipophilicity, log D of the compound at pH 7.4; format: physicochemical; settings: buffer
[4] = biological target: T1, Nuclear receptor subfamily 1 group I member 2 (Homo sapiens, UniProt O75469); experiment: Activation of human PXR expressed in human HepG2 cells co-expressing CYP3A4 assessed as CYP3A4 activation at 10 uM by luciferase reporter gene assay relative to rifampicin; format: ADME, cell-based; settings: hepg2, 10 µM
T1 sequence (O75469 whole entry): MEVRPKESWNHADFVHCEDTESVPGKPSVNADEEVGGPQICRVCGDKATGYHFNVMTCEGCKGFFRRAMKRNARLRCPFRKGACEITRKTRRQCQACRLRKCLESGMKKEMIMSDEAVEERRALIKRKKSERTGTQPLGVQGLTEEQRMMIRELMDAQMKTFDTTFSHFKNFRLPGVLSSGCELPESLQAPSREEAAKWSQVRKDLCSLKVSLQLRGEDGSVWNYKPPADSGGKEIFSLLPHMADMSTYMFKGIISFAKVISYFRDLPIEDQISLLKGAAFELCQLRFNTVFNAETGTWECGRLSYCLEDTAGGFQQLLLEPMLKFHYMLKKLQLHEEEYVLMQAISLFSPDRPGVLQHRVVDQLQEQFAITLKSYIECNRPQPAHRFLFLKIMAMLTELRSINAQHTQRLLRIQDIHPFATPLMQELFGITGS
How it was run: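 Single-concentration PXR reporter gene screen, compound at 10 μM; activation expressed as a percentage of the response to rifampicin, also at 10 μM.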

Cytochrome P450 2C19 = Cytochrome P450 2C19 (Homo sapiens, UniProt P33261); experiment: Inhibition of CYP2C19 in human liver microsomes incubated for 5 mins in presence of NADPH and specific substrates by LC/MS/MS method; format: ADME
Cytochrome P450 2D6 = Cytochrome P450 2D6 (Homo sapiens, UniProt P10635); experiment: Inhibition of CYP2D6 in human liver microsomes incubated for 5 mins in presence of NADPH and specific substrates by LC/MS/MS method; format: ADME
Sequence of Cytochrome P450 2D6 (P10635 whole entry): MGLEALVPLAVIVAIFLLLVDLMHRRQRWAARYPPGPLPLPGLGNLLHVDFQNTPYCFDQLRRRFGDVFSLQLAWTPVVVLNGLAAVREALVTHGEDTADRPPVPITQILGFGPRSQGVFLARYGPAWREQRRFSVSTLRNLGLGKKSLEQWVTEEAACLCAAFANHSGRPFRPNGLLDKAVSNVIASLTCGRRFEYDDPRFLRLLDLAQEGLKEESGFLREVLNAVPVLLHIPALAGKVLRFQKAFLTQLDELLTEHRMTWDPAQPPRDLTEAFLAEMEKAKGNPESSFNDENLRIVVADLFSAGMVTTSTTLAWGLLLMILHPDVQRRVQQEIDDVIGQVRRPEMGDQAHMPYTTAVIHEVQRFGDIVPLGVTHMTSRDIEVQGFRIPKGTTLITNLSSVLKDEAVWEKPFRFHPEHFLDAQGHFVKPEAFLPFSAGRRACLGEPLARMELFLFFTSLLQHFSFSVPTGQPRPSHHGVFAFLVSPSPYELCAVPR

Sequence of Sphingosine 1-phosphate receptor 1 (P21453 whole entry): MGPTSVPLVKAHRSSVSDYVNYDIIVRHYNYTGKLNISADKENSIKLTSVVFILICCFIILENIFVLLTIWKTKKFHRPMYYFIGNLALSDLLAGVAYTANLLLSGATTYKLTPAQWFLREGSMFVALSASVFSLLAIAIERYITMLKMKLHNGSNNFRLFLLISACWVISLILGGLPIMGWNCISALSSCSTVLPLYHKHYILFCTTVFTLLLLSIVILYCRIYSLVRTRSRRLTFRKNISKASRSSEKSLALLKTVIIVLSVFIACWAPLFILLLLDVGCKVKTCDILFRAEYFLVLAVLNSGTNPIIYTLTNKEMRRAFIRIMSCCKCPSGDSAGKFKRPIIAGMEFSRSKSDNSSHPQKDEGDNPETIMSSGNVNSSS
Sequence of Cytochrome P450 3A5 (P20815 whole entry): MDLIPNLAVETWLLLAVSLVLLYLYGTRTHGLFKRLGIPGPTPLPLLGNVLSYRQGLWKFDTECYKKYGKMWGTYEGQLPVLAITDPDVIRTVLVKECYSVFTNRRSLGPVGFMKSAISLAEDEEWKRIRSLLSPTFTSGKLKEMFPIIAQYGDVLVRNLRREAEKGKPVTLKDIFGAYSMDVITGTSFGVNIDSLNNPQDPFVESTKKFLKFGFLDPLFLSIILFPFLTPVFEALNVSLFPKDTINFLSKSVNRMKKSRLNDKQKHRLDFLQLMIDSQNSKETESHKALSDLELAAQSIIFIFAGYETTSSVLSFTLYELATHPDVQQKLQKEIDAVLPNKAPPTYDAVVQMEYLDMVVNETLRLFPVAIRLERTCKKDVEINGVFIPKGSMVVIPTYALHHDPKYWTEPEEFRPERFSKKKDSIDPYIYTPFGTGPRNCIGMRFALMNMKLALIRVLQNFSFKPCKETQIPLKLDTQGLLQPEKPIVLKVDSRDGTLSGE
Sequence of Cytochrome P450 3A4 (P08684 whole entry): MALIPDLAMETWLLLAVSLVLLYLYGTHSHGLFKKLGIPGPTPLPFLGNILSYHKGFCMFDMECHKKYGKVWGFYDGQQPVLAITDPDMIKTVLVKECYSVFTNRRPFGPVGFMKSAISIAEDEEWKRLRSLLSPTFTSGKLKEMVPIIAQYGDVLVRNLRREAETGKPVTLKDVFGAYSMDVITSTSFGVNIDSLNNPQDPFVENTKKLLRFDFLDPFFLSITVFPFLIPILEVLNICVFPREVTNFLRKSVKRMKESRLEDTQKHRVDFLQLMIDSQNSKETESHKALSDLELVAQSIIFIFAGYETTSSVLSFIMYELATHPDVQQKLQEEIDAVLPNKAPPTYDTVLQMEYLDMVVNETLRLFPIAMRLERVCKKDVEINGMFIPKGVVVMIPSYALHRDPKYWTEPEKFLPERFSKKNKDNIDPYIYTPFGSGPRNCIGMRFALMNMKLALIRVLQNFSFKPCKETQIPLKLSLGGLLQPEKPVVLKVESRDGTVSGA
Sequence of Cytochrome P450 2C19 (P33261 whole entry): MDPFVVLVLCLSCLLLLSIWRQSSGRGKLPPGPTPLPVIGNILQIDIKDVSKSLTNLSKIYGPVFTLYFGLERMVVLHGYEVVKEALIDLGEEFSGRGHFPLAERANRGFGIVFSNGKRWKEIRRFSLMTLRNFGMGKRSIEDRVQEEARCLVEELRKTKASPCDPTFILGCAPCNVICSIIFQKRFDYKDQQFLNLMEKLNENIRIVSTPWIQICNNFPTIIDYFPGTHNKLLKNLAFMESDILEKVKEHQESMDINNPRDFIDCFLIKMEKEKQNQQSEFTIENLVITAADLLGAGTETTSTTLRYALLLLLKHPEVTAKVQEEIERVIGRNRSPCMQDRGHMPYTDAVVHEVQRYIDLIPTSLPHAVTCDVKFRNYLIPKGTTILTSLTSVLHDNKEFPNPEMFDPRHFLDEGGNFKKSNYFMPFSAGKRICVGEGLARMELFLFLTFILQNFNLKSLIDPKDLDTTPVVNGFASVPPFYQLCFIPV

Structure (SMILES): CCn1c([C@@H](C)NS(=O)(=O)c2ccc(Cl)cc2)nc2cc(C(N)=O)ccc21
- EC50 [1]: 0.19 µM
- microsomal CLint [2]: < 5 µL/min/mg

Structure (SMILES): CCn1c([C@@H](C)NS(=O)(=O)c2ccc(C#N)nc2)nc2cnc(OC)cc21
- Activity (Cytochrome P450 3A5): < 40%
- Activity (Cytochrome P450 3A4): < 40%
- logD [3]: 1
- EC50 [1]: 0.028 µM
- Activity [4]: 11%

Structure (SMILES): CCn1c([C@@H](C)NS(=O)(=O)c2cccc(Cl)c2)nc2ccc(C(F)(F)F)cc21
- EC50 [1]: 0.027 µM
- microsomal CLint [2]: > 100 µL/min/mg

Structure (SMILES): CCn1c([C@@H](C)NS(=O)(=O)c2ccc(NC(C)=O)c(C)c2)nc2ccc(C(F)(F)F)cc21
- EC50 [1]: 12.4 µM
- microsomal CLint [2]: > 100 µL/min/mg

Structure (SMILES): CCn1c([C@@H](C)NS(=O)(=O)c2c(F)cc(F)cc2F)nc2ccc(C(F)(F)F)cc21
- EC50 [1]: 0.24 µM
- microsomal CLint [2]: 19 µL/min/mg

Structure (SMILES): CCn1c([C@@H](C)NS(=O)(=O)c2ccc(CC(C)C)cc2)nc2ccc(C(F)(F)F)cc21
- EC50 [1]: 1.8 µM
- microsomal CLint [2]: > 100 µL/min/mg

Structure (SMILES): CCn1ncc(S(=O)(=O)N[C@H](C)c2nc3ccc(C(F)(F)F)cc3n2CC)c1C
- EC50 [1]: 0.43 µM
- microsomal CLint [2]: > 100 µL/min/mg

Structure (SMILES): CCn1c([C@@H](C)NS(=O)(=O)c2ccccc2)nc2ccc(C(F)(F)F)cc21
- EC50 [1]: 0.008 µM
- microsomal CLint [2]: 14 µL/min/mg

Structure (SMILES): CCn1c([C@@H](C)NS(=O)(=O)c2ccc(Cl)cc2)nc2cc(CO)ccc21
- EC50 [1]: 0.18 µM
- microsomal CLint [2]: 88 µL/min/mg

Structure (SMILES): CCCn1cc(S(=O)(=O)N[C@H](C)c2nc3ccc(C(F)(F)F)cc3n2CC)c(C)n1
- EC50 [1]: 0.42 µM
- microsomal CLint [2]: > 100 µL/min/mg

Structure (SMILES): CCCn1ncc(S(=O)(=O)N[C@H](C)c2nc3ccc(C(F)(F)F)cc3n2CC)c1C
- EC50 [1]: 0.8 µM
- microsomal CLint [2]: > 100 µL/min/mg

Structure (SMILES): CCn1c([C@@H](C)NS(=O)(=O)c2ccc(C#N)cc2)nc2cnccc21
- Activity (Cytochrome P450 3A5): < 40%
- Activity (Cytochrome P450 3A4): < 40%
- EC50 [1]: 0.034 µM
- Activity [4]: 14%

Structure (SMILES): CCn1c([C@@H](C)NS(=O)(=O)c2cnc(NC(C)=O)s2)nc2ccc(C(F)(F)F)cc21
- EC50 [1]: 2.2 µM
- microsomal CLint [2]: 15 µL/min/mg

Structure (SMILES): CCn1c([C@@H](C)NS(=O)(=O)c2ccc(C#N)cc2)nc2ccc(C(F)(F)F)cc21
- EC50 [1]: 0.012 µM
- microsomal CLint [2]: 34 µL/min/mg

Structure (SMILES): CCn1c(C(C)NS(=O)(=O)c2ccc(Cl)cc2)nc2cccnc21 (stereo unspecified)
- EC50 [1]: 2.34 µM
- microsomal CLint [2]: 94 µL/min/mg

Structure (SMILES): CCn1c([C@@H](C)NS(=O)(=O)c2ccccn2)nc2ccc(C(F)(F)F)cc21
- EC50 [1]: 9.2 µM
- microsomal CLint [2]: < 3 µL/min/mg

Structure (SMILES): CCn1c([C@@H](C)NS(=O)(=O)c2cnc(C)n2C)nc2ccc(C(F)(F)F)cc21
- EC50 [1]: 0.65 µM
- microsomal CLint [2]: 58 µL/min/mg

Structure (SMILES): CCn1c([C@@H](C)NS(=O)(=O)c2ccc(C#N)cc2)nc2cnc(C(F)(F)F)cc21
- Activity (Cytochrome P450 3A5): < 40%
- Activity (Cytochrome P450 3A4): < 40%
- logD [3]: 1.6
- EC50 [1]: 0.003 µM
- Activity [4]: 32%

Structure (SMILES): CCn1c(C(C)NS(=O)(=O)c2ccc(Cl)cc2)nc2ccncc21 (stereo unspecified)
- EC50 [1]: 1.17 µM
- microsomal CLint [2]: 93 µL/min/mg

Structure (SMILES): CCn1c([C@@H](C)NS(=O)(=O)C2CC2)nc2ccc(C(F)(F)F)cc21
- EC50 [1]: 9 µM
- microsomal CLint [2]: < 3 µL/min/mg

Structure (SMILES): CCn1c([C@@H](C)NS(=O)(=O)c2ccc(Cl)cc2)nc2cccc(Cl)c21
- EC50 [1]: 0.8 µM
- microsomal CLint [2]: > 100 µL/min/mg

Structure (SMILES): CCn1c([C@@H](C)NS(=O)(=O)c2ccc(C)cc2)nc2ccc(C(F)(F)F)cc21
- EC50 [1]: 0.024 µM
- microsomal CLint [2]: > 100 µL/min/mg

Structure (SMILES): CCn1c([C@@H](C)NS(=O)(=O)c2ccc(C#N)cc2)nc2cnc(OC)cc21
- Activity (Cytochrome P450 3A5): < 40%
- Activity (Cytochrome P450 3A4): < 40%
- logD [3]: 1.4
- EC50 [1]: 0.009 µM
- Activity [4]: 18%

Structure (SMILES): CCn1c(C(C)NS(=O)(=O)c2ccc(Cl)cc2)nc2ncccc21 (stereo unspecified)
- EC50 [1]: 0.31 µM
- microsomal CLint [2]: 15 µL/min/mg

Structure (SMILES): CCn1c([C@@H](C)NS(=O)(=O)c2ccc(C#N)cc2)nc2cnc(C3CC3)cc21
- Activity (Cytochrome P450 3A5): < 40%
- Activity (Cytochrome P450 3A4): < 40%
- logD [3]: 1.9
- EC50 [1]: 0.006 µM
- Activity [4]: 27%

Structure (SMILES): CCn1c([C@@H](C)NS(=O)(=O)c2ccc(Cl)cc2)nc2cc(F)c(Cl)cc21
- EC50 [1]: 0.001 µM
- microsomal CLint [2]: > 100 µL/min/mg

Structure (SMILES): CCn1c([C@@H](C)NS(=O)(=O)c2ccc(Cl)cc2)nc2ccc(CO)cc21
- EC50 [1]: 0.005 µM
- microsomal CLint [2]: 84 µL/min/mg

Structure (SMILES): CCn1c([C@@H](C)NS(=O)(=O)c2cn(C)c(C)n2)nc2ccc(C(F)(F)F)cc21
- EC50 [1]: 4 µM
- microsomal CLint [2]: 43 µL/min/mg

Structure (SMILES): CCn1c([C@@H](C)NS(=O)(=O)c2cn(C)nc2C)nc2ccc(C(F)(F)F)cc21
- EC50 [1]: 1 µM
- microsomal CLint [2]: 28 µL/min/mg

Structure (SMILES): CCn1c([C@@H](C)NS(=O)(=O)c2ccncc2)nc2ccc(C(F)(F)F)cc21
- EC50 [1]: 0.026 µM
- IC50 (Cytochrome P450 2C19): 0.04 µM
- microsomal CLint [2]: 45 µL/min/mg

Structure (SMILES): CCn1c(C(C)NS(=O)(=O)c2ccc(Cl)cc2)nc2cnccc21 (stereo unspecified)
- IC50 (Cytochrome P450 2D6): 0.23 µM
- EC50 [1]: 0.21 µM
- IC50 (Cytochrome P450 2C19): 0.91 µM
- microsomal CLint [2]: 35 µL/min/mg

Structure (SMILES): CCn1c([C@@H](C)NS(=O)(=O)c2ccc(Cl)cc2)nc2ccc(OC)cc21
- EC50 [1]: 0.009 µM
- microsomal CLint [2]: > 100 µL/min/mg

Structure (SMILES): CCn1c([C@@H](C)NS(=O)(=O)c2ccc(Cl)cc2)nc2ccc(S(C)(=O)=O)cc21
- EC50 [1]: 1.84 µM
- microsomal CLint [2]: < 5 µL/min/mg

Structure (SMILES): CCn1cc(S(=O)(=O)N[C@H](C)c2nc3ccc(C(F)(F)F)cc3n2CC)cn1
- EC50 [1]: 0.59 µM
- microsomal CLint [2]: 95 µL/min/mg

Structure (SMILES): CCn1c([C@@H](C)NS(=O)(=O)c2cnn(C(C)C)c2C)nc2ccc(C(F)(F)F)cc21
- EC50 [1]: 1.1 µM
- microsomal CLint [2]: > 100 µL/min/mg

Structure (SMILES): CCn1c([C@@H](C)NS(=O)(=O)c2cccc(C#N)c2)nc2ccc(C(F)(F)F)cc21
- EC50 [1]: 0.057 µM
- microsomal CLint [2]: > 100 µL/min/mg

Structure (SMILES): CCn1c([C@@H](C)NS(=O)(=O)c2ccc(Cl)cc2)nc2cc(N3CCOCC3)ccc21
- EC50 [1]: 2.42 µM
- microsomal CLint [2]: 45 µL/min/mg

Structure (SMILES): CCn1c([C@@H](C)NS(=O)(=O)c2ccc(Cl)cc2)nc2ccc(CN(C)C)cc21
- EC50 [1]: 23.5 µM
- microsomal CLint [2]: 30 µL/min/mg

Structure (SMILES): CCn1c([C@@H](C)NS(=O)(=O)c2ccc(Cl)cc2)nc2cc(C#N)ccc21
- EC50 [1]: 0.13 µM
- microsomal CLint [2]: 71 µL/min/mg

Structure (SMILES): CCn1c([C@@H](C)NS(=O)(=O)C2CCCC2)nc2ccc(C(F)(F)F)cc21
- EC50 [1]: 1.8 µM
